How the values were obtained:
[1] = molecular target: T1, ΔNhSENP1 (Homo sapiens, UniProt Q9P0U3); assay: ProSUMO processing; assay type: biochemical; conditions: 100nM ΔNhSENP1, 0–100μM compound, 30 min pre-treatment
T1 sequence (Q9P0U3 450-613 limits assumed): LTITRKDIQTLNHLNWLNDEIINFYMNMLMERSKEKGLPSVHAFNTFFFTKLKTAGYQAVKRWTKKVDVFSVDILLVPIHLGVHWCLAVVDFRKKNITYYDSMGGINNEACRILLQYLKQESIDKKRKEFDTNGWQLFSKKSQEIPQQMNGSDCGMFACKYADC
Outline: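 ΔNhSENP1 (100 nM) was pretreated with inhibitor for 30 min in 50 mM Tris pH 7.4, 5 mM NaCl, 5 mM DTT (37 °C in methods, room temperature in legend). It then cleaved recombinant hSUMO1 carrying its full pro-sequence and a C-terminal His6 tag for 1 h at 37 °C. Loss of the pro-region and tag was scored as a band shift on SDS-PAGE with Gelcode Blue stain, beside a substrate-only lane.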

[2] = molecular target: T2, human SENP8 (Homo sapiens, UniProt Q96LD8); assay: Cross-reactivity against purified deNEDDylase; assay type: biochemical; conditions: purified enzyme, Figure S4
T2 sequence (Q96LD8 1-212): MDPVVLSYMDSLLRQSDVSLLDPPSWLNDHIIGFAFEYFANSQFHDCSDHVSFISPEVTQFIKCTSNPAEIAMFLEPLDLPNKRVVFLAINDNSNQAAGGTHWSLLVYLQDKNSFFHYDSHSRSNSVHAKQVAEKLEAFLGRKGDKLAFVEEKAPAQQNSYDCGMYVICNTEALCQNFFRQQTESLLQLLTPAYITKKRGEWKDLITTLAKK

[3] = molecular target: T3, human DUB UCHL3 (Homo sapiens, UniProt P15374); assay: Cross-reactivity against purified DUB; assay type: biochemical; conditions: purified enzyme, Figure S4
T3 sequence (P15374 1-230): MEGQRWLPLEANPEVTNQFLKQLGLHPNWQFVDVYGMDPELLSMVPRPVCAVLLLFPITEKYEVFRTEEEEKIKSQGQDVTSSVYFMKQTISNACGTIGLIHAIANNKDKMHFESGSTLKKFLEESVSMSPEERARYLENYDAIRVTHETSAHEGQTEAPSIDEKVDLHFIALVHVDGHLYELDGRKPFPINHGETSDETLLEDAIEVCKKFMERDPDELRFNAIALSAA

[4] = Stability of the epoxide in aqueous media; assay type: physicochemical; conditions: relative to aza-aspartic acid epoxides
[5] = tested on: ΔNhSENPs1, 2, 5, 6 and 7; assay: Fluorogenic substrate screen against the panel of recombinant hSENPs; assay type: biochemical, human; conditions: 50μM inhibitor, 1 hour preincubation, heat map Figure 4
Outline: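 Recombinant N-terminally truncated hSENPs were preincubated 1 h at 37 °C with 50 μM inhibitor in 50 mM Tris pH 8.0, 20 mM NaCl, 10 mM DTT. The enzyme level is given only for hSENP1, at 2 μM final. Then 100 nM Ac-QTGG-AFC (SENP1, 2, 5) or Ac-LRGG-AFC (SENP6, 7) was added. AFC release was read at 405/510 nm, 37 °C. Slope (RFU/min) was taken relative to DMSO (100%), averaging independent triplicates.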

[6] = tested on: PfSENP1; conditions: P. falciparum lysates; ref Ponder et al. Submitted; cited from earlier work
[7] = molecular target: T4, endogenous SENP1 (Homo sapiens, UniProt Q9P0U3); assay: Cell lysate treatment, competition of HA-SUMO2vme labeling; assay type: binding; conditions: treatment of cell lysates
T4 sequence (Q9P0U3 1-644): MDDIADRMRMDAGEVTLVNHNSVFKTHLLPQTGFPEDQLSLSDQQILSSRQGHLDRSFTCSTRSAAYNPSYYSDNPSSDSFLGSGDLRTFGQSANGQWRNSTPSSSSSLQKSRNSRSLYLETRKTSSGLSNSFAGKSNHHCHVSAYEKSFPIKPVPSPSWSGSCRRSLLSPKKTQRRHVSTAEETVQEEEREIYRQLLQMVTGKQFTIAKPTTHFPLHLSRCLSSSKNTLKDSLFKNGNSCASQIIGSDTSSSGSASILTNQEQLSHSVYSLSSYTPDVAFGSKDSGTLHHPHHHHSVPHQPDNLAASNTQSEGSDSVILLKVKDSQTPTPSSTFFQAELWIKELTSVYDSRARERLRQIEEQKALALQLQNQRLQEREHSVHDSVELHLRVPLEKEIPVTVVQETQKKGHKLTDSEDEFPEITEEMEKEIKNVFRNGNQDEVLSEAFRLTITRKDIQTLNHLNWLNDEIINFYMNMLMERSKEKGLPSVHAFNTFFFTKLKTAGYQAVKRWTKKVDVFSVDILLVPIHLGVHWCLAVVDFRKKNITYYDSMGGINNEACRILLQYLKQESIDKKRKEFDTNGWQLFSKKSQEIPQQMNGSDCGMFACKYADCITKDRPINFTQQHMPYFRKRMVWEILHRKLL

[8] = molecular target: T5, endogenous SENP6 (Homo sapiens, UniProt Q9GZR1); assay: as above; assay type: binding; conditions: treatment of cell lysates
T5 sequence (Q9GZR1 1-1112): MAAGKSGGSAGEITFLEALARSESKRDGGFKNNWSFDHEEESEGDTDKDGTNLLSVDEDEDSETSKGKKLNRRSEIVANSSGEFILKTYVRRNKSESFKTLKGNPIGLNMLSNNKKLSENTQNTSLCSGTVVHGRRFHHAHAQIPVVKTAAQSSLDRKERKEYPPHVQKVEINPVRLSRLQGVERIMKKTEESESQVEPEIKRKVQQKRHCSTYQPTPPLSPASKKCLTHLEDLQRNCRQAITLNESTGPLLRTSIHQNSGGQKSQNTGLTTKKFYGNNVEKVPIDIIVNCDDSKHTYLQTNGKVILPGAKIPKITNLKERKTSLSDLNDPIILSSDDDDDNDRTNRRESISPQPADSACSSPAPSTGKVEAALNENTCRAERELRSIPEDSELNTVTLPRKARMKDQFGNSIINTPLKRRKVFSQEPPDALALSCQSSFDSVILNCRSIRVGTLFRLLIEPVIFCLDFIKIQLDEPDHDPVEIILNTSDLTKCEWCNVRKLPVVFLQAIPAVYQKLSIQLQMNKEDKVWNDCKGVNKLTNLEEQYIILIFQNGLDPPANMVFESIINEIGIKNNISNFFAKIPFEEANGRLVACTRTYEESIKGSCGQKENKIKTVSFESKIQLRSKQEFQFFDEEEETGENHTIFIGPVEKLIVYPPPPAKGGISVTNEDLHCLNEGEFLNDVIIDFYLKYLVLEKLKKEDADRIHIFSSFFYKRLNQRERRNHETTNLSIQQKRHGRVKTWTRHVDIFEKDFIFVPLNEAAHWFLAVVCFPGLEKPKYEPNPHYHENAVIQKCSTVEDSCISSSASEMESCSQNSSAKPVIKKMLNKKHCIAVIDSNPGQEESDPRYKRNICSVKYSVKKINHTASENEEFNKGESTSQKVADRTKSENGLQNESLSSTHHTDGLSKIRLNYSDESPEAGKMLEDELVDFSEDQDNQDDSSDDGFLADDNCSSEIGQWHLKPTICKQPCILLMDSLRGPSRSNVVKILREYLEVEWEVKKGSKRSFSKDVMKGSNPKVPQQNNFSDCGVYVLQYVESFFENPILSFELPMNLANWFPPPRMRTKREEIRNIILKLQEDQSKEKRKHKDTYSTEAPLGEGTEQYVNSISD

[9] = tested on: DUBs in HEK293 cell lysates; assay: Competition of HA-Ubvme probe labeling in HEK293 cell lysates; assay type: binding, human; conditions: Figure S4

| activity against UCHL3 [3] | SMILES | activity against hSENP8 [2] | relative inhibitor potency in the fixed concentration screen [5] | also measured |
| --- | --- | --- | --- | --- |
| only activity against hSENP8 | C[C@H](O)C(NC(=O)[C@H](CCC(N)=O)NC(=O)Cc1ccc(O)c([N+](=O)[O-])c1)C(=O)NCC(=O)NCC(=O)COC(=O)c1c2ccccc2cc2ccccc12 (some centres unmarked) [VEA499] | only activity against hSENP8 | substantially more potent than the tripeptide (VEA498) equivalent | – |
| only activity against hSENP8 | CC(C)C[C@H](NC(=O)Cc1ccc(O)c([N+](=O)[O-])c1)C(=O)N[C@@H](CCCN=C(N)N)C(=O)NCC(=O)NCC(=O)COC(=O)c1c2ccccc2cc2ccccc12 [VEA561] | only activity against hSENP8 | most potent towards hSENP6 and hSENP7 | – |
| – | O=C(O)CN(NC(=O)c1ccc(CNC(=O)c2cccc(C(=O)O)c2)cc1)C(=O)[C@H]1O[C@@H]1C(=O)N(Cc1cccc2ccccc12)Cc1cccc2ccccc12 [JCP666] | – | – | potency against parasite SENP [6]: effectively blocked PfSENP activity |
| – | O=C(CNC(=O)c1ccc(CNC(=O)c2cccc(C(=O)O)c2)cc1)COC(=O)c1c2ccccc2cc2ccccc12 [VEA401] | – | – | block of endogenous SENP1 labeling by HA-SUMO2vme probe [7]: not able to find conditions in which we could treat cell lysates with VEA401 and block labeling of endogenous SENP1 or SENP6; block of endogenous SENP6 labeling by HA-SUMO2vme probe [8]: not able to find conditions in which we could treat cell lysates with VEA401 and block labeling of endogenous SENP1 or SENP6; block of DUB labeling by HA-Ubvme probe [9]: did not block labeling of DUBs |

| SMILES | activity against UCHL3 [3] | activity against hSENP8 [2] | relative inhibitor potency in the fixed concentration screen [5] | also measured |
| --- | --- | --- | --- | --- |
| O=C(O)c1cccc(C(=O)NCc2ccc(C(=O)NNC(=O)[C@H]3O[C@@H]3C(=O)N(Cc3cccc4ccccc34)Cc3cccc4ccccc34)cc2)c1 [VEA260] | virtually no activity against either enzyme | virtually no activity against either enzyme | – | activity in ProSUMO processing assay [1]: retained full activity against hSENP1; stability of the compound [4]: more stable compound |
